The values that follow come from ChEMBL document CHEMBL2407001, “Synthesis, in vitro antifungal activity and in silico study of 3-(1,2,4-triazol-1-yl)flavanones” (2013).

In brackets after ≈: the same amount, converted by molar mass.

What all share (format): functional
One experiment concerns Nakaseomyces glabratus. The experiment can be described thus: Antifungal activity against Candida glabrata ATCC 90030 after 24 to 72 hrs by microdilution method. A digest of the protocol: (§1)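 Broth microdilution MIC in U-bottom 96-well plates. Compound stock made in Sabouraud dextrose broth/DMSO (9:1) and serially diluted with SDB. Fungal suspension (1 × 10^3 CFU/mL) added to give a final inoculum of 0.5 × 10^3 CFU/mL. Plates incubated at 35 °C and read at 24, 48 and 72 h. MIC is the lowest concentration with no visible growth compared with a drug-free control well.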
In general terms: Dilution methods test growth across graded concentrations, often in twofold steps.

Experiment [1] has as its system Saccharomyces cerevisiae. The experiment can be described thus: Antifungal activity against Saccharomyces cerevisiae ATCC 9763 after 24 to 72 hrs by microdilution method. Put shortly: as §1
Experiment [2] deals with Saccharomyces cerevisiae. The experiment can be described thus: Antifungal activity against Saccharomyces cerevisiae NCYC 694 after 24 to 72 hrs by microdilution method. Put shortly: as §1
In experiment [3] the test system is Candida albicans. As to the kind of experiment: Antifungal activity against Candida albicans ATCC 10231 after 24 to 72 hrs by microdilution method. A digest of the protocol:
as §1

Another experiment deals with Aspergillus niger. The experiment can be described thus: Antifungal activity against Aspergillus niger ATCC 16404 after 24 to 72 hrs by microdilution method. Put shortly: as §1
Experiment [4] relates to Candida albicans. The experiment can be described thus: Ratio of fluconazole MIC to compound MIC for Candida albicans ATCC 10231.
The subject of experiment [5] is Saccharomyces cerevisiae. The experiment can be described thus: Ratio of fluconazole MIC to compound MIC for Saccharomyces cerevisiae NCYC 694.

With `O=C1c2ccccc2O[C@@H](c2ccccc2)[C@@H]1n1cncn1` (relative stereo), the minimal inhibitory concentration (MIC) (commonly the lowest concentration found to suppress growth) against Nakaseomyces glabratus is more than 62.5 µg/mL; with Saccharomyces cerevisiae [1], 125 µg/mL (≈ 429 µM); in the experiment with Saccharomyces cerevisiae [2] it was more than 125 µg/mL; in the experiment with Candida albicans [3], 31.3 µg/mL (≈ 107 µM); with Aspergillus niger, more than 62.5 µg/mL.

Consider `O=C1c2ccccc2O[C@@H](c2ccc(Cl)cc2)[C@@H]1n1cncn1` (relative stereo), for which the MIC against Nakaseomyces glabratus is more than 62.5 µg/mL; with Saccharomyces cerevisiae [1] it was 3.9 µg/mL (≈ 12 µM); in the experiment on Saccharomyces cerevisiae [2], more than 125 µg/mL; in the experiment with Candida albicans [3], 3.9 µg/mL (≈ 12 µM); against Aspergillus niger, more than 62.5 µg/mL.

For `O=C1c2ccccc2O[C@@H](c2ccc(F)cc2)[C@@H]1n1cncn1` (relative stereo), the MIC against Nakaseomyces glabratus is 31.3 µg/mL (≈ 101 µM); against Saccharomyces cerevisiae [1] it was 3.9 µg/mL (≈ 12.6 µM); with Saccharomyces cerevisiae [2] it was 0.98 µg/mL (≈ 3.17 µM); with Candida albicans [3] it was 3.9 µg/mL (≈ 12.6 µM); with Aspergillus niger, more than 62.5 µg/mL. Moreover, the Ratio with Candida albicans [4] was found to be 8; in the experiment with Saccharomyces cerevisiae [5] it was 16.

On to `Cc1ccc([C@@H]2Oc3ccccc3C(=O)[C@H]2n2cncn2)cc1` (relative stereo), for which the MIC against Nakaseomyces glabratus is more than 62.5 µg/mL; against Saccharomyces cerevisiae [1], more than 125 µg/mL; against Saccharomyces cerevisiae [2], more than 125 µg/mL; in the experiment on Candida albicans [3] it was more than 125 µg/mL; against Aspergillus niger, more than 62.5 µg/mL.

Regarding `COc1ccc([C@@H]2Oc3ccccc3C(=O)[C@H]2n2cncn2)cc1` (relative stereo), the minimal inhibitory concentration (MIC) was more than 62.5 µg/mL in the experiment on Nakaseomyces glabratus; 125 µg/mL (≈ 389 µM) with Saccharomyces cerevisiae [1]; more than 125 µg/mL in the experiment with Saccharomyces cerevisiae [2]; more than 125 µg/mL against Candida albicans [3]; more than 62.5 µg/mL against Aspergillus niger.

With `O=C1c2ccccc2O[C@@H](c2cccc(Cl)c2)[C@@H]1n1cncn1` (relative stereo), the MIC against Nakaseomyces glabratus was 62.5 µg/mL (≈ 192 µM); in the experiment on Saccharomyces cerevisiae [1] it was more than 125 µg/mL; against Saccharomyces cerevisiae [2], 1.95 µg/mL (≈ 5.99 µM); against Candida albicans [3] it was 3.9 µg/mL (≈ 12 µM); against Aspergillus niger, more than 62.5 µg/mL. Moreover, the Ratio in the experiment on Candida albicans [4] and in the experiment on Saccharomyces cerevisiae [5] was 8 each time.

Consider `O=C1c2ccccc2O[C@@H](c2cccc(F)c2)[C@@H]1n1cncn1` (relative stereo), for which the minimal inhibitory concentration (MIC) in the experiment with Nakaseomyces glabratus is more than 62.5 µg/mL; against Saccharomyces cerevisiae [1], 15.6 µg/mL (≈ 50.4 µM); against Saccharomyces cerevisiae [2], more than 125 µg/mL; against Candida albicans [3] it was 15.6 µg/mL (≈ 50.4 µM); in the experiment on Aspergillus niger it was more than 62.5 µg/mL. Further, the Ratio in the experiment with Candida albicans [4] came to 2.

For the molecule `COc1cccc([C@@H]2Oc3ccccc3C(=O)[C@H]2n2cncn2)c1` (relative stereo), the MIC is more than 62.5 µg/mL against Nakaseomyces glabratus; more than 125 µg/mL against Saccharomyces cerevisiae [1]; more than 125 µg/mL in the experiment on Saccharomyces cerevisiae [2]; more than 125 µg/mL against Candida albicans [3]; more than 62.5 µg/mL with Aspergillus niger.

On to `O=C1c2ccccc2O[C@@H](c2ccccc2Cl)[C@@H]1n1cncn1.O=[N+]([O-])O` (relative stereo), for which the MIC against Nakaseomyces glabratus is more than 62.5 µg/mL; in the experiment on Saccharomyces cerevisiae [1] it was 125 µg/mL; with Saccharomyces cerevisiae [2] it was more than 125 µg/mL; against Candida albicans [3], more than 125 µg/mL; in the experiment with Aspergillus niger it was more than 62.5 µg/mL.

Turning to `COc1ccccc1[C@@H]1Oc2ccccc2C(=O)[C@H]1n1cncn1.O=[N+]([O-])O` (relative stereo), the MIC in the experiment with Nakaseomyces glabratus is more than 62.5 µg/mL; against Saccharomyces cerevisiae [1], more than 125 µg/mL; against Saccharomyces cerevisiae [2], more than 125 µg/mL; against Candida albicans [3] it was more than 125 µg/mL; with Aspergillus niger, more than 62.5 µg/mL.

Take `O=C1c2ccccc2O[C@@H](c2ccc(Cl)cc2Cl)[C@@H]1n1cncn1` (relative stereo): the MIC was more than 62.5 µg/mL in the experiment with Nakaseomyces glabratus; 31.3 µg/mL (≈ 86.9 µM) in the experiment on Saccharomyces cerevisiae [1]; 31.3 µg/mL (≈ 86.9 µM) with Saccharomyces cerevisiae [2]; 125 µg/mL (≈ 347 µM) in the experiment on Candida albicans [3]; more than 62.5 µg/mL in the experiment with Aspergillus niger.

As for `O/N=C1\c2ccccc2O[C@@H](c2ccccc2)[C@@H]1n1cncn1` (relative stereo), the MIC against Nakaseomyces glabratus was more than 62.5 µg/mL; against Saccharomyces cerevisiae [1] it was 125 µg/mL (≈ 408 µM); against Saccharomyces cerevisiae [2], more than 125 µg/mL; with Candida albicans [3], more than 125 µg/mL; in the experiment with Aspergillus niger, more than 62.5 µg/mL.

As to `O/N=C1\c2ccccc2O[C@@H](c2ccc(Cl)cc2Cl)[C@@H]1n1cncn1` (relative stereo), the MIC is more than 62.5 µg/mL in the experiment on Nakaseomyces glabratus; 62.5 µg/mL (≈ 167 µM) against Saccharomyces cerevisiae [1]; more than 125 µg/mL in the experiment on Saccharomyces cerevisiae [2]; more than 125 µg/mL in the experiment with Candida albicans [3]; more than 62.5 µg/mL in the experiment on Aspergillus niger.

Turning to `OC(Cn1cncn1)(Cn1cncn1)c1ccc(F)cc1F` [FLUCONAZOLE], the MIC against Nakaseomyces glabratus was 31.3 µg/mL (≈ 102 µM); with Saccharomyces cerevisiae [1], 15.6 µg/mL (≈ 50.9 µM); in the experiment on Saccharomyces cerevisiae [2], 15.6 µg/mL (≈ 50.9 µM); with Candida albicans [3], 31.3 µg/mL (≈ 102 µM); in the experiment with Aspergillus niger, more than 125 µg/mL.

In the experiment on Aspergillus niger, `CC(=O)N1CCN(c2ccc(OCC3COC(Cn4ccnc4)(c4ccc(Cl)cc4Cl)O3)cc2)CC1` (stereo unspecified) [KETOCONAZOLE] returned an MIC of 15.6 µg/mL (≈ 29.4 µM).
